In brackets after ≈: the same amount, converted by molar mass. Activity calls are given as the source filed them. The rule behind the calls is not given here.
Legend:
Type in all cases: functional
Lipomyces lipofer = assay: Antimicrobial activity against Lipomyces lipofer NCIM 3252 at 500 ug/disk after 72 hrs by disk diffusion method
How it was run: (§1)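 Disc diffusion on Sabouraud's dextrose agar. 100 µl of fungal suspension at 10⁶ CFU/ml is spread on the plate. Discs carry test compounds at two loadings in DMSO; DMSO alone is the negative control. Clotrimazole disc is the positive reference. Plates are incubated at 27 °C for 72 h, and the zone of inhibition diameter is measured.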

Escherichia coli [1] = assay: Antimicrobial activity against Escherichia coli NCIM 2065 at 500 ug/disk after 24 hrs by disk diffusion method
How it was run: (§2)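 Disc diffusion on Mueller–Hinton agar. 100 µl of bacterial suspension at 10⁸ CFU/ml is spread on the plate. Discs carry test compounds at two loadings, dissolved in DMSO; DMSO alone serves as negative control. Ofloxacin disc is the positive reference. Plates are incubated at 37 °C for 24 h, and the inhibition zone diameter is measured.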

Aspergillus fumigatus = assay: Antimicrobial activity against Aspergillus fumigatus NCIM 902 at 1000 ug/disk after 72 hrs by disk diffusion method; details: NCIM 902, 72 h, read-out: DIZ; how it was run: as §1
Aliivibrio fischeri [2] = assay: Antimicrobial activity against Vibrio fischeri NCIM 2154 at 1000 ug/disk after 24 hrs by disk diffusion method; details: NCIM 2154, 24 h, read-out: DIZ
How it was run: (§3)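 Disc diffusion. 100 µl of bacterial suspension at 10⁸ CFU/ml was spread on Mueller–Hinton agar. Discs loaded with test compound dissolved in DMSO were placed on the lawn, with a DMSO-only disc as negative control. Plates were incubated at 37 °C for 24 h, and the inhibition zone diameter was measured.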

Aspergillus parasiticus [3] = assay: Antimicrobial activity against Aspergillus parasiticus NCIM 904 at 500 ug/disk after 72 hrs by disk diffusion method; details: NCIM 904, 72 h, read-out: DIZ; how it was run: as §1
Rhodotorula mucilaginosa [4] = assay: Antimicrobial activity against Rhodotorula rubra NCIM 3174 at 1000 ug/disk after 72 hrs by disk diffusion method; details: NCIM 3174, 72 h, read-out: DIZ
How it was run: (§4)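 Fungal disc diffusion. 100 µl of suspension at 10⁶ CFU/ml was spread on Sabouraud's dextrose agar. Discs carrying test compound in DMSO were applied, with a DMSO-only disc as negative control. Plates were incubated at 27 °C for 72 h, and the zone of inhibition diameter was measured.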

Proteus vulgaris [5] = assay: Antimicrobial activity against Proteus vulgaris NCIM 2027 at 1000 ug/disk after 24 hrs by disk diffusion method; how it was run: as §2
Aliivibrio fischeri [6] = assay: Antimicrobial activity against Vibrio fischeri NCIM 2154 at 500 ug/disk after 24 hrs by disk diffusion method; details: NCIM 2154, 24 h, read-out: DIZ; how it was run: as §3
Aspergillus parasiticus [7] = assay: Antimicrobial activity against Aspergillus parasiticus NCIM 904 after 72 hrs by serial dilution method; details: NCIM 904, 72 h
How it was run: (§5)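 MIC by broth dilution in Sabouraud's dextrose broth, only for fungi sensitive in disc diffusion. Two-fold serial dilutions of compounds are made in 1 ml broth per tube, range 3.9 to 1000. Inoculated tubes are incubated at 27 °C for 72 h.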

Aspergillus flavus [8] = assay: Antimicrobial activity against Aspergillus flavus NCIM 902 at 500 ug/disk after 72 hrs by disk diffusion method; details: NCIM 902, 72 h, read-out: DIZ; how it was run: as §1
Trichoderma viride [9] = assay: Antimicrobial activity against Trichoderma viride NCIM 1195 at 500 ug/disk after 72 hrs by disk diffusion method; details: NCIM 1195, 72 h, read-out: DIZ; how it was run: as §4
Penicillium chrysogenum [10] = assay: Antimicrobial activity against Penicillium chrysogenum NCIM 707 at 500 ug/disk after 72 hrs by disk diffusion method; how it was run: as §1
[11] = system: Rhodococcus corynebacterioides; assay: Antimicrobial activity against Corynebacterium rubrum NCIM 2252 at 1000 ug/disk after 24 hrs by disk diffusion method; details: Rhodococcoides corynebacterioides, NCIM 2252, 24 h; read-out: DIZ; how it was run: as §2
Aspergillus flavus [12] = assay: Antimicrobial activity against Aspergillus flavus NCIM 902 at 1000 ug/disk after 72 hrs by disk diffusion method; details: NCIM 902, 72 h, read-out: DIZ; how it was run: as §1
Klebsiella aerogenes [13] = assay: Antimicrobial activity against Klebsiella aerogenes NCIM 2239 at 1000 ug/disk after 24 hrs by disk diffusion method; how it was run: as §2
Trichoderma viride [14] = assay: Antimicrobial activity against Trichoderma viride NCIM 1195 after 72 hrs by serial dilution method; details: NCIM 1195, 72 h
How it was run: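 MIC by broth dilution in Sabouraud's dextrose broth, run only on fungi found sensitive in the disc assay. Twofold serial dilutions were made in 1 ml broth per tube, covering 3.9 to 1000. Inoculated tubes were incubated at 27 °C for 72 h.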

Salmonella typhimurium = assay: Antimicrobial activity against Salmonella Typhimurium NCIM 2501 at 1000 ug/disk after 24 hrs by disk diffusion method; details: Salmonella enterica subsp. enterica serovar Typhimurium; how it was run: as §3
Bacillus cereus [15] = assay: Antimicrobial activity against Bacillus cereus NCIM 2155 at 500 ug/disk after 24 hrs by disk diffusion method; how it was run: as §2
Trichoderma viride [16] = assay: Antimicrobial activity against Trichoderma viride NCIM 1195 at 1000 ug/disk after 72 hrs by disk diffusion method; details: NCIM 1195, 72 h, read-out: DIZ; how it was run: as §4
[17] = system: Rhodococcus corynebacterioides; assay: Antimicrobial activity against Corynebacterium rubrum NCIM 2252 at 500 ug/disk after 24 hrs by disk diffusion method; details: Rhodococcoides corynebacterioides, NCIM 2252, 24 h; read-out: DIZ; how it was run: as §2
Proteus vulgaris [18] = assay: Antimicrobial activity against Proteus vulgaris NCIM 2027 at 500 ug/disk after 24 hrs by disk diffusion method; how it was run: as §2
Bacillus cereus [19] = assay: Antimicrobial activity against Bacillus cereus NCIM 2155 at 1000 ug/disk after 24 hrs by disk diffusion method; how it was run: as §2
Escherichia coli [20] = assay: Antimicrobial activity against Escherichia coli NCIM 2065 at 1000 ug/disk after 24 hrs by disk diffusion method; details: NCIM 2065, 24 h, read-out: DIZ; how it was run: as §2
Escherichia coli [21] = assay: Antimicrobial activity against Escherichia coli NCIM 2065 after 24 hrs by serial dilution method; details: NCIM 2065, 24 h
How it was run: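 Broth dilution MIC in nutrient broth, run only for organisms found sensitive in disc diffusion. Compounds are two-fold serially diluted in 1 ml sterile broth per tube, spanning 3.9 to 1000. Inoculated tubes are incubated at 37 °C for 24 h.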

Bacillus subtilis = assay: Antimicrobial activity against Bacillus subtilis NCIM 2063 at 500 ug/disk after 24 hrs by disk diffusion method; details: NCIM 2063, 24 h, read-out: DIZ; how it was run: as §2
Aspergillus flavus [22] = assay: Antimicrobial activity against Aspergillus flavus NCIM 902 after 72 hrs by serial dilution method; details: NCIM 535, 72 h, in the assay text read “NCIM 535” for “NCIM 902”; how it was run: as §5
Pseudomonas aeruginosa [23] = assay: Antimicrobial activity against Pseudomonas aeruginosa NCIM 2200 at 1000 ug/disk after 24 hrs by disk diffusion method; how it was run: as §2
Penicillium chrysogenum [24] = assay: Antimicrobial activity against Penicillium chrysogenum NCIM 707 at 1000 ug/disk after 72 hrs by disk diffusion method; how it was run: as §1
Pseudomonas aeruginosa [25] = assay: Antimicrobial activity against Pseudomonas aeruginosa NCIM 2200 at 500 ug/disk after 24 hrs by disk diffusion method; how it was run: as §3
Klebsiella aerogenes [26] = assay: Antimicrobial activity against Klebsiella aerogenes NCIM 2239 at 500 ug/disk after 24 hrs by disk diffusion method; how it was run: as §2
Staphylococcus = assay: Antimicrobial activity against Staphylococcus albus NCIM 2178 at 1000 ug/disk after 24 hrs by disk diffusion method; how it was run: as §3
Rhodotorula mucilaginosa [27] = assay: Antimicrobial activity against Rhodotorula rubra NCIM 3174 at 500 ug/disk after 72 hrs by disk diffusion method; details: NCIM 3174, 72 h, read-out: DIZ; how it was run: as §4

How did the “diameter of the inhibition zone (DIZ)” value (Lipomyces lipofer) turn out when `O=C1CCCC2=C1C(c1ccccc1Cl)c1ccc3ccccc3c1N2` (configuration not stated) was run?
The value was “inactive”.

And the “diameter of the inhibition zone (DIZ)” value (Escherichia coli [1])?
Its value is “inactive”.

What about the zone of inhibition at 1000 µg/disc (Aspergillus fumigatus) of the same compound?
The zone of inhibition at 1000 µg/disc was 9 mm.

What about the zone of inhibition at 1000 µg/disc (Aliivibrio fischeri [2]) of the same compound?
Its zone of inhibition at 1000 µg/disc is 9 mm.

What about the zone of inhibition at 500 µg/disc (Aspergillus parasiticus [3]) of the same compound?
Its zone of inhibition at 500 µg/disc is 8 mm.

What about the zone of inhibition at 1000 µg/disc (Rhodotorula mucilaginosa [4]) of the same compound?
Its zone of inhibition at 1000 µg/disc is 16 mm.

What about the “diameter of the inhibition zone (DIZ)” value (Proteus vulgaris [5]) of the same compound?
Its value is “inactive”.

What about the zone of inhibition at 500 µg/disc (Aliivibrio fischeri [6]) of the same compound?
The zone of inhibition at 500 µg/disc was 7 mm.

And the MIC (Aspergillus parasiticus [7])?
The MIC was 62.5 µg/mL (≈ 174 µM).

What about the zone of inhibition at 500 µg/disc (Aspergillus flavus [8]) of the same compound?
Its zone of inhibition at 500 µg/disc is 7 mm.

And the zone of inhibition at 500 µg/disc (Trichoderma viride [9])?
Its zone of inhibition at 500 µg/disc is 9 mm.

What about the “diameter of the inhibition zone (DIZ)” value (Penicillium chrysogenum [10]) of the same compound?
Its value is “inactive”.

What about the zone of inhibition at 1000 µg/disc [11] of the same compound?
The zone of inhibition at 1000 µg/disc was 8 mm.

What about the zone of inhibition at 1000 µg/disc (Aspergillus flavus [12]) of the same compound?
Its zone of inhibition at 1000 µg/disc is 9 mm.

What about the “diameter of the inhibition zone (DIZ)” value (Klebsiella aerogenes [13]) of the same compound?
Its value is “inactive”.

What about the MIC (Trichoderma viride [14]) of the same compound?
Its MIC is 62.5 µg/mL (≈ 174 µM).

What about the “diameter of the inhibition zone (DIZ)” value (Salmonella typhimurium) of the same compound?
Its value is “inactive”.

What about the “diameter of the inhibition zone (DIZ)” value (Bacillus cereus [15]) of the same compound?
Its value is “inactive”.

And the zone of inhibition at 1000 µg/disc (Trichoderma viride [16])?
Its zone of inhibition at 1000 µg/disc is 10 mm.

And the zone of inhibition at 500 µg/disc [17]?
Its zone of inhibition at 500 µg/disc is 7 mm.

What about the “diameter of the inhibition zone (DIZ)” value (Proteus vulgaris [18]) of the same compound?
Its value is “inactive”.

And the “diameter of the inhibition zone (DIZ)” value (Bacillus cereus [19])?
The value was “inactive”.

And the zone of inhibition at 1000 µg/disc (Escherichia coli [20])?
Its zone of inhibition at 1000 µg/disc is 8 mm.

And the MIC (Escherichia coli [21])?
The MIC was 125 µg/mL (≈ 347 µM).

What about the zone of inhibition at 500 µg/disc (Bacillus subtilis) of the same compound?
Its zone of inhibition at 500 µg/disc is 7 mm.

And the MIC (Aspergillus flavus [22])?
The MIC was 62.5 µg/mL (≈ 174 µM).

And the “diameter of the inhibition zone (DIZ)” value (Pseudomonas aeruginosa [23])?
Its value is “inactive”.

What about the “diameter of the inhibition zone (DIZ)” value (Penicillium chrysogenum [24]) of the same compound?
Its value is “inactive”.

And the “diameter of the inhibition zone (DIZ)” value (Pseudomonas aeruginosa [25])?
The value was “inactive”.

And the “diameter of the inhibition zone (DIZ)” value (Klebsiella aerogenes [26])?
Its value is “inactive”.

What about the “diameter of the inhibition zone (DIZ)” value (Staphylococcus) of the same compound?
The value was “inactive”.

What about the zone of inhibition at 500 µg/disc (Rhodotorula mucilaginosa [27]) of the same compound?
The zone of inhibition at 500 µg/disc was 13 mm.

— ChEMBL document CHEMBL1138564, “Microwave-induced synthesis and anti-microbial activities of 7,10,11,12-tetrahydrobenzo[c]acridin-8(9H)-one derivatives” (2009)
